AP ELISA ortho: alternative pathway complement inhibition, orthogonal assay; Human serum alternative complement pathway, LPS-coated ELISA, C3 deposition; tested in compound mixtures; inhibition, % at 5 µM; 62,000 compounds, 0.08% hits; AID 1235;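 active = inhibition above 30% in each of the two pooled mixtures holding the compound, so the lower value exceeds 30%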;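 also: 0% = serum in Mg-EGTA without compound and 100% = EDTA serum blank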
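Assay system: Human serum alternative complement pathway, C3 deposition on LPS-coated wells | Incubation: 1 h serum-compound exposure at 37 °C | Doses: 5 µM per compound in ten-compound mixtures | Read-out: Percent inhibition | Technique: ELISA with HRP anti-human C3 antibody, TMB substrate, absorbance 450 nm | Replication: Two pool placements per compound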
MMP13 inh: inhibitors of human MMP13. P45452. MMP-13 fTHP FRET cleavage, Mca fluorescence. inhibition, % at 4 µM. 65,000 compounds, 0.07% hits. AID 570;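 active = inhibition above the mean of compound-free control plate wells plus 3 SD, cut at about 14% in these data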;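 also: 0% = DMSO wells and 100% = wells with reference MMP-13 inhibitor after basal subtraction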
D1 mod: D1 dopamine receptor (human) allosteric modulation; P21728; HEK293 D1, CRE-luciferase, dopamine EC30 potentiation; actives deviate in either direction; B-score at 10 µM; 58,000 compounds, 5.9% hits; AID 641;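 active = luminescence count or its row- and column-corrected plate score outside the 99.7% band of the plate's sample wells, on either side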
Target sequence (P21728 whole entry, looked up): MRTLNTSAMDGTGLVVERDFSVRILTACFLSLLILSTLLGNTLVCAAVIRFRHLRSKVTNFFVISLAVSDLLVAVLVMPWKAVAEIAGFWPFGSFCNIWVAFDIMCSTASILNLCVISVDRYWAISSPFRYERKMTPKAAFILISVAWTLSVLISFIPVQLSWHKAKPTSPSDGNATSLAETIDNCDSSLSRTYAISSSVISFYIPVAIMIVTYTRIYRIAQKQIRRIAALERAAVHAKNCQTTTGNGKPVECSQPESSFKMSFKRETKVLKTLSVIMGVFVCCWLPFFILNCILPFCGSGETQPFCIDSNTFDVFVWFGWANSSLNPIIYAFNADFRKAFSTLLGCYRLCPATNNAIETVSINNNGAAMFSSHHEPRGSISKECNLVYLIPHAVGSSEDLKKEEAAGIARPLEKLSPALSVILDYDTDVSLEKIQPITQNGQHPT
Calb biofilm kill: kills Candida albicans biofilms; 85,000 compounds, 0.14% hits; C. albicans biofilm + clotrimazole, Alamar Blue; inhibition, % at 6 µM; AID 834;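 active = inhibition above 20%; inactive = inhibition below 20%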;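 also: preformed 24 hr biofilms exposed to compound for 48 hr; 0% = biofilm without compound and 100% = blank killed by clotrimazole plus chlorhexidine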
hDAT+cocaine: changed human dopamine transporter uptake under cocaine IC80. B-score at 10 µM. LLC-PK1 hDAT cells, [14C]-dopamine uptake with cocaine IC80; actives deviate in either direction. AID 449768. Q01959. 110,000 compounds, 1.3% hits;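 active = Z score or B-score, a plate-position-corrected score, falls beyond the plate's 99.7% confidence bounds, in either direction; inactive = both scores lie inside the 99.7% bounds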;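 also: scored against the spread of the other compound wells on the same plate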
Starred values were filed as active, the others as inactive; . = not tested or not shown; ! = repeats disagree. Only a selection was taken, and hits are over-represented in it overall.

SMILES | AP ELISA ortho | MMP13 inh | D1 mod | Calb biofilm kill | hDAT+cocaine
COc1ccc(-c2csc(NC(CO)c3nc4ccccc4n3CCCO)n2)cc1 (stereo unspecified) | . | . | . | . | 3.1*
CCCC(=O)c1cc(F)c(N2CCN(S(=O)(=O)c3ccccc3)CC2)cc1C | 6 | . | -0.51 | 9 | -0.005
COC(=O)[C@H](Cc1ccccc1)NC(=O)Nc1ccc(C)cc1 | . | . | . | 5 | 0.29
O=CN1CCN(C(=O)c2ccccc2F)CC1 | -1 | -8 | -3.2* | 11 | 0.047
COc1ccc(-n2ncc3c(NC(C)C)ncnc32)cc1 | 5 | -26 | -4 | . | 1.1
CCOc1ccc2[nH]c(=O)c(C(c3nnnn3Cc3ccco3)N3CCCC(C)C3)cc2c1 (stereo unspecified) | 10 | -21 | -0.5 | 10 | 2.5*
CCCn1c(CCC(=O)Nc2ccccc2Cc2ccccc2)nc2cc(S(=O)(=O)N3CCOCC3)ccc21 | . | . | . | 6 | 1.3
COc1ccc(C[C@H]2c3cc(O)c(OC)cc3CC[N+]2(C)[O-])cc1O (stereo partly specified) | . | . | . | . | 0.073
Cc1nc2ccccc2c(=O)n1NC(=O)Cc1ccccc1 | . | . | . | 5 | .
CC(=O)c1ccc(NC(=O)c2cnn3ccccc23)cc1 | . | . | . | 12 | -0.68
CCOc1cc(C(=O)Nc2cnccn2)cc(OCC)c1OCC | 23 | 1 | 0.84 | 1 | 0.27
CN(C)C=Nc1ncc2c3ccccc3n(CCN(C)C)c2c1C#N | 13 | -19 | -0.59 | -3 | 2.9*
COc1ccccc1Nc1nc(NCCCCO)nc(N2CCCC2)n1 | . | . | . | . | 0.85
O=C(CN1CCN(c2ccccn2)CC1)Nc1cc(C(F)(F)F)ccc1Cl | 6 | -2 | 0.48 | 10 | -1.1
CC1CCCCN1S(=O)(=O)c1ccc2c(c1)oc(=O)n2CC(=O)O (stereo unspecified) | 2 | 4 | -0.45 | 7 | -2.3*
CC(=O)Nc1ccc(NC(=O)C(C)n2nc([N+](=O)[O-])c(Br)c2C)cc1 (stereo unspecified) | . | . | . | . | 1.2
CCOC(=O)c1sc2ccc(S(=O)(=O)N3CCCCC3)cc2c1N | 6 | -8 | 1.5 | -5 | -0.04
CCOC(=O)c1oc2ccc(OC)cc2c1NC(=O)CN1CCN(C)CC1 | . | . | . | 6 | -0.35
Cc1cccc(Cn2c(=O)n(CCCC(=O)NCc3ccco3)c(=O)c3ccccc32)c1 | 13 | -5 | 0.85 | 3 | .
CC(C)CC(CO)N1CCN(C(=O)c2cccc(C(F)(F)F)c2)CCC1=O (stereo unspecified) | . | . | . | . | 0.54
CC1=CC(C)(C)N2C(=O)C3(C(C#N)=C(N)Oc4cc(O)ccc43)c3c(C)c(C)cc1c32 (stereo unspecified) | . | . | . | 1 | 2.6*
COc1ccccc1NC(=O)N(Cc1ccco1)Cc1cc2ccc(C)c(C)c2[nH]c1=O | 0 | 2 | 1 | 6 | 2.6*
O=C(/C=C\Nc1ccc2c(c1)OCO2)c1ccccn1 | 8 | -7 | -8* | 0 | 0.92
COc1ccc(C(=O)NC(NC(=S)Nc2ccc(S(N)(=O)=O)cc2)C(Cl)(Cl)Cl)cc1 (stereo unspecified) | . | . | . | . | -2.3*
COc1ccccc1/C=N/n1c(N)c(S(=O)(=O)c2cccs2)c2nc3ccccc3nc21 | . | . | . | 4 | 3.5*
SMILES | AP ELISA ortho | MMP13 inh | D1 mod | Calb biofilm kill | hDAT+cocaine
COc1cc(C(=O)Nc2cccc(-c3nc4ncccc4o3)c2C)cc(OC)c1OC | 31* | 4 | -0.049 | 0 | -0.012
COc1ccc(C(=O)Nc2cccc(-c3nc4ncccc4o3)c2C)cc1 | . | . | . | 2 | 1.8
CCOCCCNC(=O)C(NC(=O)c1cnccn1)c1ccc(C)cc1 (stereo unspecified) | . | . | . | 5 | 0.039
Cn1c(C(=O)Nc2ccc3c(c2)OCCO3)cc2c(=O)n(C)c3ccccc3c21 | 16 | 4 | -4.5* | 8 | -0.25
C=CS(=O)(=O)c1ccc(Oc2ccc(S(=O)(=O)C=C)cc2)cc1 | 21 | -3 | -4.8* | . | .
C/C(Nc1ccc(Cl)cc1)=C(/C#N)C(N)=O | . | . | . | 50* | -0.89
CC1(c2nnc(Cc3ccccc3)o2)CC(c2ccc([N+](=O)[O-])cc2)=NO1 (stereo unspecified) | . | . | . | . | 0.53
O=C1OCc2cc(NC(=O)C3CCCO3)ccc21 (stereo unspecified) | 7 | -3 | -0.66 | 5 | -1.4
Cc1ccnc(NC(=O)c2cccc(NS(=O)(=O)c3ccccc3C)c2)c1 | . | . | . | . | 0.47*
Cc1cccc(-c2noc(CN(C(=O)c3ccc(Br)o3)C(C)C)n2)c1 | 11 | 5 | -0.98 | -4 | 1.8*
COC(=O)CN=C1OC(=O)N2C(=O)C3=C4[C@@H](C[C@H]5C(=O)N(c6ccccc6)C(=O)[C@H]5[C@H]4[C@@]12Cc1ccccc1)[C@H]1C(=O)N(c2ccccc2)C(=O)[C@H]1[C@H]3C | . | . | . | . | 0.12
CC(c1ccccc1)N1CCn2c(nc3cc(NC(=O)c4cccs4)ccc32)C1 (stereo unspecified) | . | . | . | 8 | 2.7*
Cc1c(C)n(CC(O)CN2C(=O)c3ccccc3S2(=O)=O)c2ccccc12 (stereo unspecified) | . | . | . | 4 | 2.4
COC(=O)CSc1nnc(-c2ccoc2C)n1-c1ccc(C)cc1 | -5 | 0 | 1.1 | 7 | 0.23
Cc1cccc(C)c1N1C(=O)c2ccccc2C1=O | 18 | -16 | -0.19 | 40* | -1
N#Cc1c(/N=C/c2ccco2)sc2c1CCCCC2 | 11 | -1 | -4.2* | 3 | -0.7
CSc1nc(-c2ccccc2)nn1C(=O)c1ccc(C)cc1 | . | . | . | . | -0.041
Cc1ccc(S(=O)(=O)Nc2cccnc2)cc1 | . | . | . | -1 | 0.02
CCOc1ccc(OCC)c(NC(=O)Nc2ccc3c(c2)N(C)C(=O)CS3)c1 | . | . | . | 10 | 1.9*
O=S1(=O)C=C(Sc2nc3cc(Cl)ccc3o2)c2ccccc21 | 18 | 4 | -2.3* | . | -1
Cc1ccc(-c2nc3cccnc3s2)cc1NS(=O)(=O)c1ccc2c(c1)OCCO2 | . | . | . | 7 | -0.82
CCCCN1C2CCCC1CC(NC(=O)N(C(C)C)C(C)C)C2 (stereo unspecified) | . | . | . | 2 | .
Cc1ccc(-c2cc(C(F)(F)F)n3ncc(C(=O)N4CCN(C)CC4)c3n2)cc1 | 7 | -2 | 0.41 | 5 | 0.73
O=S(=O)(Nc1nc2ccccc2s1)c1ccc(Br)s1 | 17 | 1 | -1.1 | 6 | -3.9*
O=C(CN1C(=O)NC2(CCCCCCC2)C1=O)N1CCOCC1 | 39* | -1 | 0.91 | 0 | -0.5
C=CCn1c(SCC(=O)C(C)(C)C)nnc1-c1ccccn1 | 0 | 2 | -0.19 | 2 | -0.47
CCC(C)Nc1nc(OC(C(F)(F)F)C(F)(F)F)nc(OC(C(F)(F)F)C(F)(F)F)n1 (stereo unspecified) | . | . | . | -4 | 3.2*
Cc1cccc(/C(N)=N/OC(=O)CCc2ccccc2)c1 | . | . | . | . | -0.36

Screens as filed in PubChem.
